These results are taken from PMC4698108 (Mucosal immunology, 2015).

The subject of test [1] is Vβ6+ CD4+ T cells in lung and BAL. Nature of the test: TCR Vβ6 expression on CD4+ T cells after BeO exposure. The test is classed as in vivo, HLA-DP2 Tg FVB/N mice. The gist of the method: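 HLA-DP2 Tg FVB/N mice, 6–8 weeks old, were anesthetized with isoflurane and given 100 μg BeO by oropharyngeal aspiration on days 0, 1, 2, 14, 15, 18 and 19, then sacrificed on day 21. BAL used three 0.5 ml PBS instillations, pooled from 20 mice. Lungs were collagenase-digested (1 mg/ml, 30 min, 37°C). Cells were stained with a seven-mAb anti-Vβ panel, and small versus blasting lymphocytes were gated by forward/side scatter.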

Test [2] relates to HLA-DP2 variants with substitutions at positions 26, 68 and 69 of the β-chain. It is filed as cell-based, human. Summed up:
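Human AV22 and murine Vβ6⁺ transfectomas were given BeSO₄ presented by fibroblasts expressing wild-type HLA-DP2 or β-chain variants carrying alanine, glutamine or lysine at positions 26, 68 or 69. Be-induced IL-2 (pg/ml) was measured by ELISA.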

[3] abbreviates: BAL cells pooled from 20 BeO-exposed HLA-DP2 Tg mice.

With `[Be]=[O]` [BeO, Be oxide], in test [1] (setting [3]), the “frequency of CD4+ T cells expressing Vβ6, blasting (large forward scatter) T cells” value is 22.5% and the “frequency of CD4+ T cells expressing Vβ6, small lymphocyte gate” value was 13.7%. Further, the “percentage of BAL CD4+ T cells expressing Vβ6” value in test [1] (BAL of BeO-exposed mice, overall value given in text, unexposed lung 11.1%) came to 16.8%.
With `O=S(=O)([O-])[O-].[Be+2]` [BeSO4], the “Be-induced IL-2 secretion with the EA68 HLA-DP2 β-chain variant” value in test [2] (AV22 transfectoma (Figure 4B)) is listed as “partial reduction in IL-2 secretion”. The “Be-induced IL-2 secretion with amino acid substitutions at positions 26, 68 and 69 of the HLA-DP2 β-chain” value in test [2] (human TCR AV22 and five murine T cell transfectomas, alanine, glutamine or lysine substitutions (Figure 4B)) was “abrogated Be-induced IL-2 secretion”.
